In ChEMBL document CHEMBL6177914, “Human microbiome derived synthetic antimicrobial peptides with activity against Gram-negative, Gram-positive, and antibiotic resistant bacteria” (RSC Med Chem, 2025):
Values after ≈ are worked out from the molar mass of the structure shown. Active and inactive are the calls of the source. No cut-off for these calls is given here. Peptide text beside a SMILES is read from it.

Columns and labels:
[1] = Retention time of compound by RP-HPLC analysis; type: physicochemical
How it was run: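 Analytical reversed-phase HPLC.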

[2] = tested on: Clostridioides difficile; experiment: Antibacterial activity against Clostridium difficile ATCC 43602 assessed as inhibition of bacterial growth incubated for 24 hrs by absorbance based microplate reader analysis; type: functional; conditions: read-out: MIC100
[3] = tested on: Salmonella enterica; experiment: Antibacterial activity against Salmonella enterica ATCC 13314 assessed as inhibition of bacterial growth incubated for 24 hrs by absorbance based microplate reader analysis; type: functional
How it was run: (§1)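 Broth microdilution. An overnight single-colony culture in recommended broth was diluted 1:10 000, and peptide serial dilutions in DMSO were added (4 µL into 196 µL). Plates incubated 24 h at 37 °C, aerobic or anaerobic as required, then OD600 read. Inhibition was calculated against pathogen-only and blank wells.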

[4] = tested on: Escherichia coli; experiment: Antibacterial activity against Escherichia coli ATCC 33694 assessed as inhibition of bacterial growth incubated for 24 hrs by absorbance based microplate reader analysis; type: functional; how it was run: as §1
[5] = tested on: Staphylococcus aureus; experiment: Bactericidal activity against methicillin resistant Staphylococcus aureus BAA 2313 assessed as inhibition of bacterial growth at MIC concentration incubated for 48 hrs by broth microdilution assay; type: functional, organism-based
How it was run: (§2)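 Plates were incubated 48 h at 37 °C and examined for colonies. A fidaxomicin-treated culture at 1 µM served as the control.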

[6] = tested on: Enterococcus faecium; experiment: Bactericidal activity against vancomycin resistant Enterococcus faecium BAA 2317 assessed as inhibition of bacterial growth at MIC concentration incubated for 48 hrs by broth microdilution assay; type: functional, organism-based; how it was run: as §2
[7] = tested on: Clostridioides difficile; experiment: Bactericidal activity against Clostridium difficile ATCC 43602 assessed as inhibition of bacterial growth at MIC concentration incubated for 48 hrs by broth microdilution assay; type: functional, organism-based
How it was run: (§3)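 From broth-microdilution wells showing no growth, 10 µL was spotted onto agar and incubated 48 h at 37 °C. Plates were inspected for colonies. Fidaxomicin at 1 µM served as control.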

[8] = tested on: Escherichia coli; experiment: Bactericidal activity against Escherichia coli ATCC 33694 assessed as inhibition of bacterial growth at MIC concentration incubated for 48 hrs by broth microdilution assay; type: functional, organism-based; how it was run: as §3
[9] = tested on: Pseudomonas aeruginosa; experiment: Antibacterial activity against Pseudomonas aeruginosa BAA 1744 assessed as inhibition of bacterial growth incubated for 24 hrs by absorbance based microplate reader analysis; type: functional; how it was run: as §1
[10] = tested on: Staphylococcus aureus; experiment: Bactericidal activity against Staphylococcus aureus ATCC 25923 assessed as inhibition of bacterial growth at MIC concentration incubated for 48 hrs by broth microdilution assay; type: functional, organism-based; how it was run: as §3
[11] = tested on: Listeria monocytogenes; experiment: Bactericidal activity against Listeria monocytogenes ATCC 15313 assessed as inhibition of bacterial growth at MIC concentration incubated for 48 hrs by broth microdilution assay; type: functional, organism-based; how it was run: as §3
[12] = tested on: Salmonella enterica; experiment: Bactericidal activity against Salmonella enterica ATCC 13314 assessed as inhibition of bacterial growth at MIC concentration incubated for 48 hrs by broth microdilution assay; type: functional, organism-based; how it was run: as §3
[13] = tested on: Enterococcus faecium; experiment: Antibacterial activity against vancomycin resistant Enterococcus faecium BAA 2317 assessed as inhibition of bacterial growth incubated for 24 hrs by absorbance based microplate reader analysis; type: functional; conditions: for MIC: read-out: MIC100
How it was run: (§4)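 Broth microdilution. A single colony was grown 24 h in its recommended broth, then diluted 1:10 000 in the same medium. Peptide serial dilutions were added from DMSO stock at 4 µL per 196 µL inoculated medium. Plates were incubated aerobically or anaerobically as each pathogen requires, at 37 °C for 24 h, and OD600 was read. MIC was the lowest concentration giving 100% growth inhibition. Duplicate wells; assay repeated five times independently.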

[14] = tested on: Caco-2; experiment: Anti-inflammatory activity in human Caco-2 cells infected with Clostridium difficile ATCC 43602 assessed as reduction in IL-6 level at MIC concentration by ELISA relative to control; type: functional; set-up: scale not given: the % may be the effect or the level left
How it was run: (§5)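 Caco-2 cells grown in DMEM + 10% FBS, 37 °C, 5% CO2, to 90% confluence, then seeded 30 000 cells/well and held 24 h. C. difficile was grown overnight anaerobically in meat broth, washed in PBS, and 1 µL of 0.5 OD600 culture added per 300 µL medium. […] Cytokine in supernatant measured by ELISA; three independent replicates.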

[15] = tested on: Pseudomonas aeruginosa; experiment: Bactericidal activity against Pseudomonas aeruginosa BAA 1744 assessed as inhibition of bacterial growth at MIC concentration incubated for 48 hrs by broth microdilution assay; type: functional, organism-based; how it was run: as §3
[16] = tested on: Staphylococcus aureus; experiment: Antibacterial activity against methicillin resistant Staphylococcus aureus BAA 2313 assessed as inhibition of bacterial growth incubated for 24 hrs by absorbance based microplate reader analysis; type: functional
How it was run: as §4, with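 “read.” for “read. MIC was the lowest concentration giving 100% growth inhibition.”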

[17] = tested on: Listeria monocytogenes; experiment: Antibacterial activity against Listeria monocytogenes ATCC 15313 assessed as inhibition of bacterial growth incubated for 24 hrs by absorbance based microplate reader analysis; type: functional; conditions: for MIC: read-out: MIC100
How it was run: as §4, with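 “read.” for “read. MIC was the lowest concentration giving 100% growth inhibition.”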

[18] = tested on: Caco-2; experiment: Anti-inflammatory activity in human Caco-2 cells infected with Clostridium difficile ATCC 43602 assessed as reduction in TNFalpha level at MIC concentration by ELISA relative to control; type: functional; set-up: scale not given: the % may be the effect or the level left; how it was run: as §5
[19] = tested on: Caco-2; experiment: Anti-inflammatory activity in human Caco-2 cells infected with Clostridium difficile ATCC 43602 assessed as reduction in IL-1beta level at MIC concentration by ELISA relative to control; type: functional; set-up: scale not given: the % may be the effect or the level left; how it was run: as §5

| Compound | Retention_time [1] [min] | Activity [3] | Activity [4] | Activity [5] | Activity [6] | Activity [7] | Activity [8] | Activity [9] | Activity [10] | Activity [11] | Activity [12] | Activity [15] | Activity [16] | Activity [13] | further results |
| --- | --- | --- | --- | --- | --- | --- | --- | --- | --- | --- | --- | --- | --- | --- | --- |
| CC[C@H](C)[C@H](NC(=O)[C@H](C)NC(=O)[C@H](C)NC(=O)[C@@H](N)C(C)C)C(=O)N[C@@H](CC(C)C)C(=O)NCC(=O)N[C@@H](Cc1ccccc1)C(=O)N[C@@H](CC(C)C)C(=O)N[C@@H](C)C(=O)N[C@H](C(N)=O)[C@@H](C)O | 14.9 | – | – | – | – | – | – | – | – | – | – | – | – | – | – |
| H-IGPLVIPVAAIL-NH2 | 15.83 | inactive | inactive | Active | Active | Active | Active | inactive | Active | Active | Active | Active | – | – | MIC [2]: 1.8 µM; MIC [13]: 1.5 µM; Activity [14]: 25% |
| H-MNKLNEVELSKI-NH2 | 11.81 | inactive | inactive | Active | Active | Active | Active | inactive | Active | Active | Active | Active | inactive | inactive | – |
| H-HADELVAGVKQ-NH2 | 9.41 | inactive | inactive | Active | Active | Active | Active | inactive | Active | Active | Active | Active | – | – | – |
| H-KISGGIGPLV-NH2 | 17.32 | inactive | inactive | Active | Active | Active | Active | inactive | Active | Active | Active | Active | inactive | inactive | Activity [17]: inactive |
| H-DAWNHADELV-NH2 | 15.95 | inactive | inactive | Active | Active | Active | Active | inactive | Active | Active | Active | Active | – | inactive | Activity [18]: 0%; Activity [17]: inactive |
| H-AGVKQGWERS-NH2 | 6.41 | inactive | – | Active | Active | Active | Active | inactive | Active | Active | Active | Active | – | – | Activity [18]: 0%; Activity [19]: 18% |
| CCc1c(Cl)c(O)c(Cl)c(O)c1C(=O)O[C@H]1[C@H](O)[C@H](OC)[C@H](OC/C2=C\C=C\C[C@H](O)/C(C)=C/[C@H](CC)[C@@H](O[C@@H]3OC(C)(C)[C@@H](OC(=O)C(C)C)[C@H](O)[C@@H]3O)/C(C)=C/C(C)=C/C[C@@H]([C@@H](C)O)OC2=O)O[C@@H]1C [FIDAXOMICIN] | – | – | – | – | – | – | – | – | – | – | – | – | – | – | MIC [2]: 1 µM (≈ 1.06 µg/mL); MIC [17]: 1 µM (≈ 1.06 µg/mL); MIC [13]: 2 µM (≈ 2.12 µg/mL) |
| H-KLNEVELSKISGG-NH2 | 14.98 | inactive | inactive | Active | Active | Active | Active | inactive | Active | Active | Active | Active | – | – | MIC [17]: 2.6 µM |
| O=C(O)c1cn(C2CC2)c2cc(N3CCNCC3)c(F)cc2c1=O [CIPROFLOXACIN] | – | – | – | – | – | – | – | – | – | – | – | – | – | – | MIC [13]: 4 µM (≈ 1.33 µg/mL) |
| H-LSKISG-NH2 | 9.94 | inactive | inactive | Active | Active | Active | Active | inactive | Active | Active | Active | Active | inactive | inactive | – |
| H-LSKISGGIGP-NH2 | 13.63 | inactive | inactive | Active | Active | Active | Active | inactive | Active | Active | Active | Active | inactive | inactive | – |
| CC[C@H](C)[C@@H]1NC(=O)CNC(=O)CNC(=O)[C@H](CO)NC(=O)[C@H]([C@@H](C)CC)NC(=O)[C@H](CCCCN)NC(=O)[C@H](CO)NC(=O)[C@H](CC(C)C)NC(=O)[C@H](C(C)C)NC(=O)[C@@H]2CCCN2C(=O)[C@H]([C@@H](C)CC)NC(=O)[C@H](C(C)C)NC(=O)[C@H](CC(C)C)NC(=O)[C@@H]2CCCN2C(=O)CNC1=O (cyclo(LSKISGGIGPLVIPV)) | 18.35 | inactive | – | Active | Active | Active | Active | – | Active | Active | Active | Active | – | – | MIC [2]: 0.9 µM (≈ 1.29 µg/mL); MIC [17]: 1.5 µM (≈ 2.15 µg/mL); Activity [14]: 4% |
| CC[C@H](C)[C@H](NC(=O)[C@H](C)NC(=O)[C@H](C)NC(=O)[C@@H](N)C(C)C)C(=O)N[C@@H](CC(C)C)C(=O)NCC(=O)N[C@@H](Cc1ccccc1)C(=O)N[C@@H](CC(C)C)C(=O)N[C@@H](C)C(=O)N[C@@H](C(N)=O)[C@H](C)O | – | inactive | inactive | Active | Active | Active | Active | inactive | Active | Active | Active | Active | inactive | inactive | Activity [17]: inactive |
